# Assay results taken from article PMC3932306 (Journal of natural products, 2013).
# Key:
# [1] = molecular target: T1, cathepsin L (Homo sapiens, UniProt P07711); assay: Reversibility: preincubation-dilution experiment; assay type: biochemical; conditions: preincubation-dilution and activity-probe experiments
# Outline: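 Preincubation-dilution test: cathepsin L at 100-fold final assay concentration was incubated 30 min with a concentrated test compound in 2 µL. The mix was then diluted 100-fold into assay buffer containing 10 µM Z-FR-AMC, 200 µL final. AMC release was monitored continuously in kinetic mode for 2 h. Activity was compared against a vehicle control.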
# [2] = molecular target: T1, cathepsin L; assay: Active-site directed probe; assay type: binding; conditions: 30 min preincubation; enzyme 100 nM
# Outline: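 Test compound in a 6-point, 3-fold serial dilution (10% DMSO) was preincubated 30 min at room temperature with recombinant human cathepsin L in 100 mM sodium acetate, 1.0 mM EDTA, 4 mM DTT, pH 5.5. CLIK-148 and DMSO served as controls. Biotinylated epoxide probe DCG-04 (10 µM stock) was added for 30 min at room temperature. Samples were denatured at 70 °C for 5 min, run on 12% Bis-Tris SDS-PAGE and blotted to nitrocellulose. Detection used avidin/biotinylated HRP with chemiluminescence.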
# [3] = molecular target: human cathepsin H (Homo sapiens, UniProt P09668); assay: Selectivity: cathepsin H inhibition; assay type: biochemical; conditions: at the highest assay concentrations
# human cathepsin H, sequence (P09668 116-335 limits assumed, other chains not shown): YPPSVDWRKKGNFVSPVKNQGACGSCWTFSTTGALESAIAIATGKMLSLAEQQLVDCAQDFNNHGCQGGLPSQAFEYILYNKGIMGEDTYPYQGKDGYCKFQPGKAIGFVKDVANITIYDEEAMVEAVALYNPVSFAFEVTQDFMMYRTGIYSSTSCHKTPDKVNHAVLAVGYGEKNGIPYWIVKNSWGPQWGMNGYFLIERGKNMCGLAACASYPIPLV
# Outline: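 Human cathepsin H (50 ng/mL) in 50 mM potassium phosphate, 3 mM cysteine, 1 mM EDTA, pH 6.4, with 200 µM Arg-AMC substrate. Dose-response ran with 0 min and 30 min enzyme–inhibitor preincubation, otherwise as for the cathepsin L assay, in technical triplicate.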
# [4] = molecular target: T1, cathepsin L; assay: Cathepsin L inhibition assay; assay type: biochemical; conditions: for Selectivity Index: IC50 of assayed protease / IC50 cathepsin L
# Outline: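 Recombinant human cathepsin L (3.0 ng/mL) with 20 µM Z-Phe-Arg-AMC in 50 mM sodium acetate, 100 mM NaCl, 1.0 mM EDTA, 4 mM DTT, pH 5.5, at 25 °C. Fluorescence read at 365/450 nm. Dose-response was […], 3-fold, 333–0.46 nM, in triplicate, with immediate mixing or 30 min enzyme–inhibitor preincubation. Data were scaled to E-64-c/DMSO controls and fitted to a four-parameter logistic model for IC50. Selectivity index = IC50 of the assayed protease / IC50 of cathepsin L for each condition.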
# [5] = tested on: Plasmodium falciparum falcipain proteases; conditions: cited from earlier work
# [6] = tested on: murine cathepsin L; conditions: cited from earlier work
# T1 sequence (P07711 114-333): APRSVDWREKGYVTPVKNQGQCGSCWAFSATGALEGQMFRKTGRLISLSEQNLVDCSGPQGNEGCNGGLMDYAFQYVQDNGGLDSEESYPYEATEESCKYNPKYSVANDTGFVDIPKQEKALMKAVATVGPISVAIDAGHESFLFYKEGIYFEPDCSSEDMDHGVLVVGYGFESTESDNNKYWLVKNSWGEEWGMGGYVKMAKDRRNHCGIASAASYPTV
compound,measurement,setting,value
"CC[C@H](C)[C@@H](C(=O)O[C@@H](CC(C)C)C(=O)N[C@@H](CC(C)C)C(=O)N[C@@H](C)/C=C/C(=O)N1C(=O)C=C(OC)[C@@H]1C)N(C)C [compound 1, gallinamide A]",mode of inhibition,[1],irreversible
same,concentration giving complete loss of DCG-04 probe labeling,[2],333 nM
same,concentration giving decreased DCG-04 probe labeling,[2],111 nM
same,activity against cathepsin H (in words),[3],inactive
same,Selectivity Index,[4]; 0 min,1
same,Selectivity Index,[4]; 30 min,1
same,inhibition at 3 µg/mL,[4]; read-out: inhibition of cathepsin L,97 to 99%
same,mode of inhibition of falcipain proteases,[5]; based on kinetic model fitting,"covalent, irreversible inhibitor"
same,inhibition of P. falciparum falcipain proteases (in words),[5],potent inhibition
same,inhibition of murine cathepsin L (in words),[6],moderate inhibition
